# Rows were chosen to be rich in hits. Some 2.8% of all compounds tested hit in one or more screens of this group.
# CAL PDZ FP-1 – CAL PDZ (human) peptide binding inhibition. Q9HD26. purified CAL PDZ, TMR-peptide fluorescence polarization, 1 h. inhibition, % at 24.9 µM. 0.92% of 300,000 active;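 active = mean inhibition of at least 30% with at least half of replicates also reaching 30%; inconclusive = no clear call, values can overlap the other calls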;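 also: 0% = DMSO neutral control and 100% = excess unlabeled competitor peptide PRC23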
# SR-BI uptake up – activators of SR-BI mediated HDL lipid uptake | AID 504775 | CHO ldlA[mSR-BI] cells, DiI-HDL uptake fluorescence, 3 h; 100 = double the neutral-control signal | activation, % at 12.5 µM | 0.096% of 320,000 active;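 active = mean replicate activation of at least 60% and every replicate at or above 60%; inconclusive = mean or all-replicate condition met, but not both; inactive = mean below 60% and not all replicates reaching 60%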;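 also: 0% = median plate neutral-control signal and 100% = twice that signal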
#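 Test system: SR-BI-overexpressing, LDLR-lacking CHO cells. Measured by: DiI fluorescence, bottom read. Medium: Ham's F12 with 0.5% BSA, HEPES 25 mM, pH 7.4. Timing: 3 h uptake period with compound, 37 °C.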
# SR-BI DiI inh – inhibitors of mouse SR-BI mediated HDL lipid uptake; Q61009; ldlA[mSR-BI] CHO cells, DiI-HDL uptake fluorescence, 3 h; inhibition, % at 12.5 µM; 0.96% of 320,000 active; AID 488896;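 active = mean replicate inhibition of at least 70% and a set share of replicates each scoring 70 or more; inconclusive = meets just one of the two criteria; inactive = fails both criteria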;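 also: 0% = median of neutral control wells and 100% = median of positive control wells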
# dFosB act – activators of mouse delta FosB homodimer | P13346 | purified delta FosB, TAMRA-CDK5 oligo fluorescence polarization; percent of positive-control signal above neutral wells | activation, % at 25 µM | AID 493131 | 0.99% of 340,000 active;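 active = mean activation above about 17%, with every replicate also reaching it, limit read from the data, passing the limit was not always enough; inconclusive = only one of the two conditions met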
# Target sequence (P13346 whole entry, looked up): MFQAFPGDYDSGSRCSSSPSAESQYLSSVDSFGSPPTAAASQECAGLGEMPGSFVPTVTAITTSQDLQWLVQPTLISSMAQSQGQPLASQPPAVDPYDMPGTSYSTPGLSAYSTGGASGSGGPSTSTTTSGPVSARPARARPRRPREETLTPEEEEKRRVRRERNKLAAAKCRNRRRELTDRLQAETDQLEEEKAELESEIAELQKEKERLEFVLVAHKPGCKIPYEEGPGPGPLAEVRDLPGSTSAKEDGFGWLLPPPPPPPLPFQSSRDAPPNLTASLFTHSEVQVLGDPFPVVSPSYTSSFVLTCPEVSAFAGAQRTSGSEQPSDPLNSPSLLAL
# CAL PDZ FP-2 – blocks peptide binding to human CAL PDZ domain; purified CAL PDZ, TMR-peptide fluorescence polarization, 1 h; inhibition, % at 20 µM; 0.02% of 330,000 active; Q9HD26;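 active = highest replicate inhibition of at least 40%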;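 also: plate controls were DMSO neutral control wells for no effect and unlabeled competitor peptide control wells for full effect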
#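 Test system: purified CerCALP PDZ construct; Compound dosing: one concentration, 20 µM compound; Also added: TMR-labelled reporter peptide T*-PRC34 bound in PDZ groove; Read-out: inhibition from polarization loss; Controls: unlabelled peptide and DMSO controls; Signal: FP readout, S and P plane fluorescence; Incubation: 1 h at RT.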
# DiI quencher – quenches DiI-HDL fluorescence, an SR-BI assay artifact; shares compounds with SR-BI DiI inh; cell-free DiI-HDL fluorescence quenching, 30 min; AC50, µM (series often up to 35 µM), inactives show at the top dose activity change, negative = quenching; 20% of 470 active; AID 540326;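 active = quenching, a falling signal, with AC50 below a set limit tied to the top valid dose, actives reach about 32 µM in these data; inconclusive = no clear call, values can overlap the other calls; inactive = rising signal, and the rest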
# Starred values were filed as active, the others as inactive; u = inconclusive; x = no result shown.
SMILES,CAL PDZ FP-1,SR-BI uptake up,SR-BI DiI inh,dFosB act,CAL PDZ FP-2,DiI quencher
O=S(=O)(c1ccccc1)c1cnc(-c2ccccc2)nc1N1CCCCC1,-5,-70,u,-9,-3,-1%
CC1CCCCC1NC(=O)C1CCN(C(=O)c2sccc2-n2cccc2)CC1 (stereo not drawn),x,-44,44,1,0,-2%
COc1cc(S(=O)(=O)Nc2cccnc2)ccc1Cl,-4,12,-12,-5,0,x
CCCCC(c1nnnn1CC1CCCO1)N1CCN(c2cc(Cl)ccc2C)CC1 (stereo not drawn),4,-82,82*,-11,x,5%
Fc1ccc(CCNc2ncnc3[nH]ncc23)cc1,x,-5,5,-7,-1,x
Cc1ccccc1C(=O)NC1CC2CCCC(C1)N2C(=O)Nc1ccccc1 (stereo not drawn),-3,15,-15,0,-3,-3%
Cc1ccc(OCC(=O)NNC(=O)CCC(=O)NCc2ccccc2)cc1,x,3,-3,6,0,x
CCOC(=O)C1CCCN(S(=O)(=O)NC[C@H]2O[C@@H](n3cnc4c(N)ncnc43)[C@H](O)[C@@H]2O)C1 (stereo partly drawn),-5,-81,81*,-2,0,3%
CCCCN1C[C@H](C)[C@@H](CC(=O)NCc2ccccc2)C1=O,-5,4,-4,-2,-1,x
COCC(C)NC(=O)CSc1nc2ccccc2c(=O)n1CCc1ccc(S(N)(=O)=O)cc1 (stereo not drawn),-10,-30,30,-6,-6,x
COc1ccccc1C(CC(=O)Nc1ccccc1C)c1ccc(OC(C)C)cc1 (stereo not drawn),-1,-3,u,0,-3,1%
O=C(Nc1ccccc1)Nc1nccs1,6,2,-2,-4,0,x
COc1cccc(N2[C@@H](CC(=O)O)c3cc(C(F)(F)F)ccc3S2(=O)=O)c1,2,10,-10,1,1,x
CC(=O)c1c(C(C)=O)c(C)n(-c2ccc(C)c(NC(=O)c3ccccc3Cl)c2)c1C,-3,-79,79*,-16,-1,5%
COC(=O)c1cnc(Oc2ccc(NC(=O)NC(=O)c3c(OC)cccc3OC)cc2)cc1C(F)(F)F,0,-71,u,-6,-1,1%
COc1ccccc1OCC(=O)NNC(=O)C1CCN(c2ncnc3sc(C)c(C)c23)CC1,-4,-44,44,-5,-2,x
CCC(=O)Nc1ccccc1-c1nnn(CC(=O)N2c3ccccc3CC2C)n1 (stereo not drawn),-3,-65,65,-9,-3,6%
Cc1ccc(-c2nn(CCC#N)cc2C=C(C#N)C#N)cc1,-1,18,-18,-6,-3,x
O=C(CCc1ccccc1)Nc1nncs1,-4,9,-9,2,x,x
COc1ccc(C(=O)CSc2nnc(CNC(=O)c3ccc(S(=O)(=O)N(C)C)cc3)o2)cc1,10,-78,78*,-11,-1,0%
COc1ccccc1C1=NOC(C(=O)N2CCN(C(=O)c3ccco3)CC2)C1 (stereo not drawn),-10,-39,39,3,-1,x
Cc1cccc(N2CC(C(=O)NCCC3=CCCCC3)CC2=O)c1C (stereo not drawn),0,-38,38,-6,-3,x
CCOc1c(Cl)cc(/C=C/C(=O)N(CC)CC(=O)Nc2ccc(NC(C)=O)cc2)cc1OC,7,-62,62,-20,-2,x
CCN(CC)C(=O)c1cccc(NC(=O)c2cc(C3CC3)nc3c2cnn3C(C)C)c1,-6,-78,78*,-22,-1,6%
Cn1c(C(=O)N2CCC(C(=O)N3CCN(Cc4ccc5c(c4)OCO5)CC3)CC2)cc2sccc21,x,-72,72*,-3,0,-3%
SMILES,CAL PDZ FP-1,SR-BI uptake up,SR-BI DiI inh,dFosB act,CAL PDZ FP-2,DiI quencher
O=C(N/C(=C\c1ccco1)C(=O)N1CCOCC1)c1ccccc1Cl,-2,11,-11,0,-1,x
Cc1ccc(Cl)cc1NC(=O)Cn1cc(C(F)(F)F)cc(Cl)c1=O,-2,-2,2,-10,0,x
COc1ccc(-c2cc(C(F)(F)F)nc(SCCC(=O)N3CCN4CCCC4C3)n2)cc1 (stereo not drawn),-2,-73,u,-4,0,-3%
CCOc1nc(NCc2ccco2)nc(Nc2ccc(OC)cc2)n1,-1,-34,34,0,-2,x
COc1ccc([C@H]2CC(=O)C=C(c3cccc4c3sc3ccccc34)C2)cc1OC,-2,-96,96*,6,-1,3%
Cc1nc(NCc2cccnc2)c2c3c(sc2n1)CC(C)CC3 (stereo not drawn),-1,-71,u,-2,-4,-6%
COc1cccc(OCc2cc(C(=O)N(C)Cc3nccn3C)no2)c1,-1,13,-13,-1,-2,x
O=C1N/C(=C/c2ccc(N3CCOCC3)o2)C(=O)N1c1cccc(Cl)c1,1,-57,57,-5,-4,x
CCOc1cc(N2CCOCC2)c(OCC)cc1NC(=O)c1cc(-c2ccco2)nc2ccccc12,-4,-79,79*,-1,-2,24µM*
COc1ccc(-c2noc(C(C)NC(=O)c3ccco3)n2)cc1OC (stereo not drawn),-4,x,x,-1,18,x
CC(C)(C)NC(=O)N1CCN(c2ncccc2C(F)(F)F)CC1,x,-88,88*,-1,-1,-4%
COc1ccc(C2/C=C\CN(S(=O)(=O)c3ccc(C)cc3)CC(=O)N2Cc2ccc(F)cc2)cc1 (stereo not drawn),-3,-86,86*,-9,0,-6%
O=C(CN1CCOCC1)Nc1nc(-c2ccc3c(c2)CCN3S(=O)(=O)c2ccccc2)cs1,-4,-48,48,5,-5,3%
C[C@H](CO)N1C[C@H](C)[C@@H](CN(C)S(=O)(=O)c2ccc(F)cc2)Oc2ccc(NC(=O)Cc3cn(C)c4ccccc34)cc2C1=O,-2,-7,7,-3,0,x
COCCNC(=O)c1ccc(CS(=O)(=O)c2cccc(C(F)(F)F)c2)o1,0,-75,75*,-8,-1,9%
COc1ccc2cc(C(C)C(=O)O)ccc2c1 (stereo not drawn),6,-4,4,4,0,x
O=C(CS(=O)(=O)c1ccccc1)Nc1ccc(S(=O)(=O)Nc2ncccn2)cc1,4,9,-9,-2,0,x
COc1ccc(N(CC(=O)NCCSC2CCCCC2)S(=O)(=O)c2ccccc2)c(OC)c1,-6,6,-6,-9,-2,x

# Screens (PubChem)
